LC50 data for 13 molecules are collected here from ChEMBL document CHEMBL5500359, “Identification of a new bisindolinone arresting IGROV1 cells proliferation” (Eur J Med Chem, 2024).

Usually LC50 stands for the concentration lethal to half of the exposed cells or organisms. Read a low LC50 as greater toxicity.

Holding throughout (type): functional
One assay deals with NSCLC. Briefly: Cytotoxicity against human NSCLC cells incubated for 48 hrs by SRB assay. In a few lines:
(§1)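 NCI-60 five-concentration screen: lines seeded 5×10^3–4×10^4 cells/well depending on line; compound diluted in fresh medium at scalar concentrations 0–100 or 0–1000 μM; 48 h exposure, in situ fixation, sulforhodamine B protein staining, optical density read; GI50, TGI and LC50 per NCI procedures; panel mean = mean graph midpoint.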

The test system of the next assay is Prostatic carcinoma cell. The assay can be described thus: Cytotoxicity against human Prostate carcinoma cells incubated for 48 hrs by SRB assay. In a few lines:
as §1

A further assay concerns Melanoma cell line. The assay can be described thus: Cytotoxicity against human Melanoma cells incubated for 48 hrs by SRB assay. In a few lines:
as §1

Consider `COc1ccc2c(c1)/C(=C\c1cc(C(C)(C)C)cc(/C=C3/C(=O)N(C)c4ccc(OC)cc43)c1O)C(=O)N2C`, for which the LC50 in the assay with NSCLC amounted to 31.6 µM; with Prostatic carcinoma cell, 67.6 µM; with Melanoma cell line, 9.55 µM.
In the same order, the values of `O=C1Nc2cccc(F)c2/C1=C\c1cccc(/C=C2/C(=O)Nc3cccc(F)c32)c1` are 33.1 µM, 18.6 µM and 9.33 µM.
In the same order, the values of `CC(C)(C)c1cc(/C=C2/C(=O)Nc3ccc(F)cc32)c(O)c(/C=C2/C(=O)Nc3ccc(F)cc32)c1` are 47.9 µM, 4.74 µM and 33.9 µM.
With `CC(C)(C)c1cc(/C=C2/C(=O)Nc3cccc(F)c32)c(O)c(/C=C2/C(=O)Nc3cccc(F)c32)c1`, the LC50 in the assay with NSCLC was determined as 15.8 µM; with Prostatic carcinoma cell it was 36.3 µM; in the assay with Melanoma cell line, 13.2 µM.
In the same order, the values of `COc1ccc2[nH]c(Cl)c(/C=C3/C(=O)N(C)c4cc5c(cc43)/C(=C\c3c(Cl)[nH]c4ccc(OC)cc34)C(=O)N5C)c2c1` are 24.6 µM, 7.94 µM and 12.9 µM.
The like results for `CC(C)(C)c1cc(/C=C2/C(=O)Nc3cc(Cl)ccc32)c(O)c(/C=C2/C(=O)Nc3cc(Cl)ccc32)c1` were, in that order, 47.9 µM, 38 µM and 30.9 µM.
With `Cc1cc2c(cc1O)/C(=C\c1cc(C(C)(C)C)cc(C=O)c1O)C(=O)N2`, the LC50 with NSCLC came to 51.3 µM; in the assay with Prostatic carcinoma cell, 57.5 µM; in the assay on Melanoma cell line it was 37.1 µM.
As to `COc1cc2c(cc1C)NC(=O)/C2=C/c1ccc2ccc3ccc(/C=C4/C(=O)Nc5cc(C)c(OC)cc54)nc3c2n1`, the figures for the 50% lethal concentration (LC50) in the assay with NSCLC and in the assay with Melanoma cell line were 52.5 µM and 55 µM, respectively.
For `COc1cc2c(/C=C3/C(=O)N(C)c4cc5c(cc43)/C(=C\c3c(Cl)[nH]c4cc(C)c(OC)cc34)C(=O)N5C)c(Cl)[nH]c2cc1C`, the LC50 turned out to be 51.3 µM with NSCLC, 20.4 µM in the assay on Prostatic carcinoma cell and 22.4 µM in the assay on Melanoma cell line.
In the same order, the values of `O=C1Nc2cc(Cl)ccc2/C1=C\c1cccc(/C=C2/C(=O)Nc3cc(Cl)ccc32)c1` are 45.7 µM, 28.2 µM and 19.5 µM.
With `COc1ccc2c(c1)/C(=C\c1ccc3ccc4ccc(/C=C5/C(=O)N(C)c6ccc(OC)cc65)nc4c3n1)C(=O)N2C`, the LC50 with NSCLC was 85.1 µM; in the assay with Prostatic carcinoma cell it was 56.2 µM; in the assay with Melanoma cell line, 30.2 µM.
Turning to `O=C1Nc2ccc(Cl)cc2/C1=C\c1ccc2ccc3ccc(/C=C4/C(=O)Nc5ccc(Cl)cc54)nc3c2n1`, the LC50 in the assay with NSCLC worked out at 52.5 µM; in the assay with Melanoma cell line it was 51.3 µM.
`COc1cc2c(c(OC)c1OC)C(=Cc1cc(C(C)(C)C)cc(/C=C3\C(=O)Nc4cc(OC)c(OC)c(OC)c43)c1O)C(=O)N2`: the median lethal concentration (LC50) in the assay with NSCLC was found to be 14.8 µM; in the assay with Prostatic carcinoma cell, 12.6 µM; in the assay on Melanoma cell line it was 8.13 µM.
